{"source": "paper PMC4862007", "about": "(Cell metabolism, 2015)", "target": "T1, ABHD5 / PLIN1 (luciferase complementation) (Mus musculus, UniProt Q9DBL9)", "T1 sequence (Q9DBL9 1-351)": "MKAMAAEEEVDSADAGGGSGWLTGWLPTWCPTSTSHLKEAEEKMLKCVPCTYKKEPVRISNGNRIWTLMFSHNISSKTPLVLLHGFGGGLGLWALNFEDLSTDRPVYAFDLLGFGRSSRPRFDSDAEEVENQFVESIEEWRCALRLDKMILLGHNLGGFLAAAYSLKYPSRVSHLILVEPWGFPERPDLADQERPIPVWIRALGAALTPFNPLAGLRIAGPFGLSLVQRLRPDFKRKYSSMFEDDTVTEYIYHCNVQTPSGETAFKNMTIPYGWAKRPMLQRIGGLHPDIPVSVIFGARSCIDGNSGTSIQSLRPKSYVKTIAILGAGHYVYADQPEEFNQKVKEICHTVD", "T1 sequence (Q8CGN5 1-517 partner)": "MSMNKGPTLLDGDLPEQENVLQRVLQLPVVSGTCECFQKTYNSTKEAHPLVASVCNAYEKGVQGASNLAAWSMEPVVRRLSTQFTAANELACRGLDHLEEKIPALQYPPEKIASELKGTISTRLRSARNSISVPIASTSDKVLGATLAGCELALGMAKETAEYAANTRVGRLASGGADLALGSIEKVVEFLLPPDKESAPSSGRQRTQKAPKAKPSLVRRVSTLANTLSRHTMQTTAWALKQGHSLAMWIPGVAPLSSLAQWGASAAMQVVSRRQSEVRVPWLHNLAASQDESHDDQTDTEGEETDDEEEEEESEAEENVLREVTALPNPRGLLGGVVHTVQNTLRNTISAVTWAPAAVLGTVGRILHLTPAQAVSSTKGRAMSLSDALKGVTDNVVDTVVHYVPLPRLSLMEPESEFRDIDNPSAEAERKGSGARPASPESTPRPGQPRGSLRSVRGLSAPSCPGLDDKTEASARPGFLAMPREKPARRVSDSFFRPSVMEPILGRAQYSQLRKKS", "assay": "luciferase complementation, disruption of ABHD5-PLIN1 binding", "format": "biochemical", "settings": "mixed 293T lysates, 4 h, room temperature; n=8", "procedure,_shortened": "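Lysates are prepared separately from transfected 293T cells and equal amounts of each are combined. Test compound is added in DMSO, with a DMSO vehicle control. After 4 h at room temperature, complementation is read as luciferase activity.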"}
{"smiles": "Cc1ccc2c(CC(=O)N3CCN(S(=O)(=O)c4ccc5c(c4)OCCO5)CC3)coc2c1", "note": "[SR-4559]", "values": [{"measurement": "IC50", "result": "0.51 ± 0.06", "unit": "µM"}]}
{"smiles": "CCCCNC(=O)Nc1ccc2c(c1)N(C)C(=O)c1ccccc1S2", "note": "[SR-4995]", "values": [{"measurement": "IC50", "result": "0.2 ± 0.03", "unit": "µM"}]}
